# Rows were chosen to be rich in hits. Some 2.6% of all compounds tested hit in one or more screens of this group.
# SENP7 block: inhibitors of human SENP7 protease; Q9BQF6; recombinant SENP7, Z-RLRGG-aminoluciferin luminescence, 40 min; inhibition, % at 5 µM; actives 1.5% (n = 330,000);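 active means inhibition above about 50% at the single test dose, limit read from the data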;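 further: plate controls were DMSO with enzyme for no effect and no enzyme buffer wells for full effect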
# SENP1 FRET inh: SENP1 (human) catalytic domain inhibition; Q9P0U3; recombinant SENP1 catalytic domain, CyPet-SUMO1-YPet FRET cleavage; inhibition, % at 10 µM; actives 0.21% (n = 360,000);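 active means inhibition at least 30% at 10 µM, raw YFP signal under a set limit, fluorescence ratio 0.5 to 1.5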;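 further: 0% = enzyme with DMSO and 100% = no enzyme wells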
# Target sequence (Q9P0U3 419-644 limits assumed): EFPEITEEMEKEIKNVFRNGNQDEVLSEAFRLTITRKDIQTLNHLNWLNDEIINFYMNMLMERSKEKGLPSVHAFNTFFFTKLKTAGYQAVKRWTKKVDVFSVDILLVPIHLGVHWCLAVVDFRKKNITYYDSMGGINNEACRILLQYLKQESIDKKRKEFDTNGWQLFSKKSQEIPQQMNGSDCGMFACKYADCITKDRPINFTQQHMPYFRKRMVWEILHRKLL
#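 Material: hSENP1 catalytic domain, recombinant; medium: Tris pH 8 with BME, BSA, NP40 and catalase; compound: single concentration of 10 µM compound, 0.5% DMSO final; technique: FRET read of cyan and yellow fluorescence; timing: 50 min enzyme reaction, room temperature, light-protected; reagent: SFCypet-SUMO1-SFYpet substrate at 25 nM; control set: no-enzyme low, enzyme-DMSO high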
# Platelet DG rel: platelet dense granule release activity; actives 0.22% (n = 300,000); inhibition, %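 (compounds screened at 7.5 µM in platelet-rich plasma)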; AID 1663; human platelet-rich plasma, SFLLRN dense granule ATP release, luminescence;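 active means mean replicate score, as percent of positive control, at or above 50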
# SENP8 block-1: inhibitors of human SENP8 protease | Q96LD8 | inhibition, % at 20 µM | actives 0.64% (n = 360,000) | AID 602440 | recombinant SENP8, Nedd8 substrate fluorescence; in the data active means inhibition mostly above about 40%, no sharp cut-off; inactive means mostly below about 27%
# Target sequence (Q96LD8 whole entry, looked up): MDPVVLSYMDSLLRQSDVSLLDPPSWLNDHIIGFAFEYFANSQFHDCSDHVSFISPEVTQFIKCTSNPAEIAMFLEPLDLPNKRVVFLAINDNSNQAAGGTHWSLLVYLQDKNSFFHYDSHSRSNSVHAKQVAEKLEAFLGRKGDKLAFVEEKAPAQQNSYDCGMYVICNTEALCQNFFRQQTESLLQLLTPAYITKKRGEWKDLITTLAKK
# SENP8 block-2: inhibitors of human SENP8 protease; Q96LD8; purified SENP8, Z-RLRGG-aminoluciferin cleavage, luminescence; inhibition, % at 10 µM; actives 1.2% (n = 330,000); in the data active means inhibition above about 50%
# SENP6 block: SENP6 protease inhibition. Recombinant SENP6 catalytic domain, aminoluciferin luminescence. inhibition, % at 10 µM. actives 1.8% (n = 330,000);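 active means inhibition above about 50% at the single tested dose, limit read from the data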;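 further: plate controls were DMSO wells with enzyme for no effect and DMSO wells lacking enzyme for full effect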
# SENP8 confirm: human SENP8 inhibition, confirmed; shares compounds with SENP7 block; Recombinant SENP8, Z-RLRGG-aminoluciferin luminescence, 60 min; inhibition, % at 12.5 µM; actives 40% (n = 6,200);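 active means mean inhibition across replicates above about 50%, limit read from the data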
# SENP6 conf: confirmation of human SENP6 protease inhibitors; shares compounds with SENP7 block; recombinant SENP6, Z-RLRGG-aminoluciferin luminescence; inhibition, % at 12.5 µM; actives 58% (n = 6,200)
# SENP7 confirm: human SENP7 inhibition, confirmed. shares compounds with SENP7 block. recombinant SENP7, Z-RLRGG-aminoluciferin luminescence, 40 min. inhibition, % at 12.5 µM. actives 69% (n = 6,200). AID 488917
# Casp3 select: caspase-3 inhibition (SENP selectivity assay); purified caspase-3, Z-DEVD-aminoluciferin luminescence, 60 min; shares compounds with SENP7 block; inhibition, % at 12.5 µM; actives 60% (n = 6,200);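 active means mean inhibition above about 50%, limit read from the data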;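 further: plate controls were enzyme with DMSO for no effect and wells without caspase-3 for full effect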
# Target sequence (P42574 28-227 limits assumed): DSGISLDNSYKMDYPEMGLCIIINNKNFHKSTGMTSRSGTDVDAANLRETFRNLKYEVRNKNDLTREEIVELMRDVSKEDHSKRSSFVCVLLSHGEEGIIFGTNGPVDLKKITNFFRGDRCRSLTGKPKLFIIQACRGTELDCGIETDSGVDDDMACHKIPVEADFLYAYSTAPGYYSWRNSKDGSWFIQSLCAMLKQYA
# Luc interf: counter-screen for SENP inhibitors: luminescence interference; shares compounds with SENP7 block; Pre-incubated SENP8/Z-RLRGG-aminoluciferin, luciferase luminescence interference; inhibition, % at 12.5 µM; actives 39% (n = 6,200);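 active means mean inhibition above about 50% when retested at one dose, limit read from the data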;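 further: plate controls were DMSO wells with completed reaction for no effect and substrate without enzyme for full effect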
# * hit, by the source's call; . = no result given; ! = not confirmed by another sample.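 How the source made its calls, unless noted: active means mean inhibition above about 50% in the one-dose retest (limit read from the data); inactive means the rest.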
SMILES,SENP7 block,SENP1 FRET inh,Platelet DG rel,SENP8 block-1,SENP8 block-2,SENP6 block,SENP8 confirm,SENP6 conf,SENP7 confirm,Casp3 select,Luc interf
O=C(Nc1ccon1)c1ccc(Br)s1,-16.6,2.7,-12.4,-0.4,-17.4,-16.7,.,.,.,.,.
CCCCCNC(=O)C(c1ccnc2ccccc12)n1c(=O)c(-c2cc3ccccc3[nH]2)nc2ccccc21 (stereo unspecified),.,-18.5,.,-417.5,.,.,.,.,.,.,.
O=C(ONC(=O)C1CCCCC1C(=O)NOC(=O)c1ccccc1)c1ccccc1 (stereo unspecified),.,3.0,.,-3.5,.,.,.,.,.,.,.
COc1ccc2c(CC(=O)N3CCc4ccccc43)coc2c1,85.1*,-5.6,13.8,-2.9,71.7*,84.7*,81.0*,80.7*,93.2*,80.6*,61.4*
Cc1nc2sccn2c(=O)c1S(=O)(=O)N1CCN(c2ccccc2F)CC1,.,-0.2,.,4.8,.,.,.,.,.,.,.
COc1cccc(-c2c(C(=O)N/N=C/c3ccc(C)s3)nnn2-c2nonc2N)c1,4.0,0.5,24.2,-74.5,-3.8,7.0,.,.,.,.,.
O=C(Nc1ccc2c(c1)CCC2)Nc1ccccc1Cl,94.4*,-0.2,13.4,1.1,91.2*,94.6*,41.6,92.9*,72.3*,81.4*,17.0
CCOc1ccc(CCNC(=O)COC(=O)COc2ccc(Br)cc2)cc1OCC,-1.0,4.1,-5.5,-8.2,-2.5,-11.6,.,.,.,.,.
O=C(C1CCCN(Cc2ccc(Br)cc2)C1)N1CCCCC1 (stereo unspecified),2.7,2.5,0.2,10.5,-5.1,-8.8,.,.,.,.,.
CCOC(=O)C1=C(c2ccccc2)NC(=O)NC1c1cc(OC)c(OC)c(OC)c1 (stereo unspecified),-7.0,-1.2,.,-2.2,-21.9,-12.4,.,.,.,.,.
C/C(=N/NS(=O)(=O)c1ccc(Br)cc1)c1cccc(NC(=O)C2CC2)c1,.,1.1,.,12.0,.,.,.,.,.,.,.
COc1cccc2sc3cc(C#CC4(O)CCCCC4)ccc3c(=O)c12,23.1,-44.4,.,-159.4,30.2,21.6,.,.,.,.,.
COc1ccc(C(=O)Nc2ccc(N3CCOCC3)cc2)cc1OC,88.9*,0.6,66.2*,22.7,81.9*,89.2*,57.8*,85.8*,96.9*,95.1*,19.7
Cc1ccc2nc(-c3sc4nc(C)ccc4c3N)[nH]c2c1,6.8,-18.4,0.3,-253.3,24.2,56.0*,49.5,42.8,29.6,12.1,24.2
Nc1ccc2nc(-c3ccccc3)[nH]c2c1,46.1,-23.2,4.3,-317.7,34.0,69.6*,61.3*,64.8*,89.0*,89.8*,75.6*
O=C(Nc1cccc(O)c1)c1noc2c1CCc1ccccc1-2,98.6*,-1.4,50.8*,16.9,95.5*,97.2*,94.5*,95.7*,102.5*,93.5*,92.5*
COCC(=O)Nc1ccc(OCc2ccccc2)cc1,39.1,1.8,-7.7,14.5,15.6,29.9,.,.,.,.,.
O=C(Nc1ccc(OCc2ccccc2)cc1)c1cccs1,83.8*,0.3,3.3,17.5,58.3*,69.5*,40.6,60.3*,92.7*,72.9*,-0.3
Cc1cc(O)c(-c2cc(C(=O)Nc3cccnc3)[nH]n2)cc1C,71.2*,0.2,-1.6,15.3,-11.7,1.9,-3.2,-5.1,65.9*,46.0,-5.2
COc1ccc(OC)c(C2CC(=O)Nc3c2c(=O)[nH]c2ncnn32)c1 (stereo unspecified),-3.7,1.8,12.3,-4.6,-2.1,-2.5,.,.,.,.,.
Cc1ccc(-n2c(C)cc(C(=O)CSc3nnnn3C)c2C)cc1,69.4*,0.5,0.1,7.1,59.6*,29.3,79.5*,78.5*,94.8*,78.8*,76.0*
Nc1c2c(nc3sc4c(c13)CCCCC4)CCCCC2,73.9*,0.0,-2.6,1.5,57.2*,72.9*,25.1,22.7,38.8,18.7,3.1
O=C(O)c1cccc(NC(=O)c2cccc(S(=O)(=O)Nc3cccc([N+](=O)[O-])c3)c2)c1,30.0,-1.8,-3.9,4.6,51.3*,65.5*,71.8*,68.6*,86.1*,38.4,45.3
O=C(Nc1ccc(F)cc1F)c1noc2c1CCC2,53.0*,-3.0,1.0,13.7,17.2,43.6,27.8,38.7,76.7*,69.1*,16.4
c1ccc2c(c1)Cn1c-2nc2ccccc21,90.8*,1.8,25.6,-1.4,81.2*,92.4*,89.8*,88.4*,98.8*,95.4*,86.4*
SMILES,SENP7 block,SENP1 FRET inh,Platelet DG rel,SENP8 block-1,SENP8 block-2,SENP6 block,SENP8 confirm,SENP6 conf,SENP7 confirm,Casp3 select,Luc interf
COc1ccc(C(=O)OCC(=O)N2c3ccccc3CC2C)cc1S(=O)(=O)N1CCOCC1 (stereo unspecified),.,0.0,.,1.5,.,.,.,.,.,.,.
C=CCn1c(/N=C/c2ccc(N(C)C)cc2)nc2ccccc21,6.2,-32.0,1.1,6.5,71.0*,77.2*,81.4*,78.5*,94.5*,74.8*,85.1*
Cc1nn(-c2ccccc2)c(C)c1C(=O)OCC(=O)Nc1ccccc1Cl,.,1.4,.,8.6,.,.,.,.,.,.,.
C[C@H](NC(CCc1ccccc1)C(=O)O)C(=O)N1CCC[C@H]1C(=O)O (stereo partly specified),-1.9,.,-0.4,.,-3.0,7.5,.,.,.,.,.
Cc1oc2c(c1C(=O)N1CCC(C)CC1)C(=O)c1ccccc1C2=O,27.9,.,-14.8,.,26.4,54.9*,18.0,51.8*,18.2,35.3,-0.4
Cc1nc2ccc(NS(=O)(=O)c3ccc(F)cc3)cc2s1,-7.7,-0.8,3.4,0.7,-9.8,-6.5,.,.,.,.,.
COc1cccc(/C=N/NC(=O)c2ccccc2NC(=O)c2ccco2)c1OC,0.4,-3.6,-8.4,-48.2,-7.1,-12.6,.,.,.,.,.
CN(CCc1ccccc1)C(CCc1ccccc1)C(=O)Nc1ccc2c(c1)OCCO2 (stereo unspecified),.,0.5,.,26.3,.,.,.,.,.,.,.
COc1cccc(-c2csc(N3CCN(CC(=O)NNC(=O)c4ccc(Br)cc4)CC3)n2)c1,101.4*,0.9,7.1,5.0,1.9,-2.7,-8.3,-4.7,3.4,2.1,-6.2
Cc1onc(-c2ccccc2)c1C(=O)N1CCN(S(=O)(=O)c2ccc(OC(F)(F)F)cc2)CC1,3.9,0.4,2.2,10.0,-7.1,-6.2,.,.,.,.,.

# Source: PubChem BioAssay
